# Assay results pooled from the literature.
# Protocols differ between the studies behind these lines.
# CDK2 with cyclin A2: Cyclin-dependent kinase 2, with cyclin A2 (CDK2, Homo sapiens, UniProt P24941)
# ST14: Suppressor of tumorigenicity 14 protein (ST14, Homo sapiens, UniProt Q9Y5Y6)
target,read-out,action,method,concentration,quantity,value,SMILES
CDK2 with cyclin A2,enzyme activity,inhibitor,,0.1 µM,inhibition,58.2%,CNC(=O)c1cc(Oc2ccc(NC(=O)Nc3ccc(Cl)c(C(F)(F)F)c3)cc2)ccn1
ST14,enzyme activity,inhibitor,,0.1 µM,remaining activity,45%,CCC[C@H](NC(=O)[C@H](Cc1cscn1)NC(=O)CCc1ccccc1)C(=O)N[C@@H](CCCNC(=N)N)C(=O)c1nc2ccccc2s1
"Cyclin-dependent kinase 2, with cyclin A (CDK2, Homo sapiens, UniProt P24941)",enzyme activity,inhibitor,,1 µM,remaining activity,100%,COc1cc(-c2cncc3c2CN(C)Cc2cc(N4CCNCC4)ccc2-3)cc(OC)c1OC
CDK2 with cyclin A2,enzyme activity,inhibitor,,0.5 µM,inhibition,53.4%,CC(=O)Nc1c(N)nc(SCC(=O)NN)[nH]c1=O
"Vascular endothelial growth factor receptor 3 (FLT4, Homo sapiens, UniProt P35916)",binding,,competition with immobilised ligand,1 µM,remaining binding,83%,C=CC(=O)N1CCC(COCC(=O)N2CCN(c3nc(-c4cnc(N)nc4C(F)F)nc(N4CCOC[C@@H]4C)n3)CC2)CC1
ST14,enzyme activity,inhibitor,,0.1 µM,remaining activity,68%,N=C(N)NCCC[C@H](NC(=O)[C@H](CC1CC1)NC(=O)[C@H](Cc1cscn1)NC(=O)CCc1ccccc1)C(=O)c1nc2ccccc2s1
"Mitogen-activated protein kinase 10 (MAPK10, Homo sapiens, UniProt P53779)",binding,,competition with immobilised ligand,1 µM,remaining binding,100%,Cc1cc([C@@H](C)Nc2ccccc2C(=O)O)c2nc(N3CCC(F)(F)CC3)c(C#N)c(=O)n2c1
ST14,enzyme activity,inhibitor,,0.1 µM,remaining activity,30%,N=C(N)NCCC[C@H](NC(=O)[C@H](Cc1ccc(-c2ccccc2)cc1)NC(=O)[C@H](Cc1cscn1)NC(=O)CCc1ccccc1)C(=O)c1nc2ccccc2s1
CDK2 with cyclin A2,enzyme activity,inhibitor,,0.5 µM,inhibition,51.5%,CC(=O)Nc1c(N)nc(SCC(=O)N/N=C/c2ccc([N+](=O)[O-])cc2)[nH]c1=O
"Serine/threonine-protein kinase VRK1 (VRK1, Homo sapiens, UniProt Q99986)",enzyme activity,inhibitor,radiometric,1 µM,remaining activity,100%,CNc1ncc2c(/C=C/C(=O)N3CCC(OC)CC3)nn(Cc3cccc(C(F)(F)F)c3)c2n1
